Laboratory results taken from article PMC2787711 (Biochimica et biophysica acta, 2009).
Entries after “also recorded” stand apart in the source; their conditions may differ.

How the values were obtained:
bovine bc1 complex = bovine bc1 complex (Bos taurus, UniProt P00157+P13272); assay: Ubiquinol-cytochrome c reductase activity of purified bc1 complex; type: biochemical; details: for Selectivity Coefficient (comparison in words): IC50 bovine enzyme divided by IC50 yeast enzyme, Fig. 5
Summary of the method: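 Bovine heart bc1 complex, 2.5 nM, in phosphate pH 7.0 buffer with sucrose, EDTA, azide, KCN, dodecylmaltoside and 40 µM cytochrome c at 23 °C. Enzyme preincubated 1 min with increasing test compound; started with decylbenzoquinol; cytochrome c reduction read at 550 vs 539 nm. Duplicates averaged. IC50 taken from titration curves; Selectivity Coefficient = bovine IC50 / yeast IC50.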

[1] = target: center P of the yeast cytochrome bc1 complex (Saccharomyces cerevisiae, UniProt P00163+P08067); assay: Pre-steady-state oxidant-induced reduction of cytochrome b through center P; type: biochemical; details: 2 µM inhibitor, bc1 complex pre-reduced with quinol, 3 µM antimycin
Summary of the method: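 Then 3 µM antimycin and 2 µM test compound added, 1 min further. Rapid-mixed with 3 µM cytochrome c; stopped-flow rapid-scanning spectroscopy at 24 °C. Absorbance change at 562 and 578 nm extracted; 12–19 data sets averaged.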

[2] = target: center N of the yeast cytochrome bc1 complex (Saccharomyces cerevisiae, UniProt P00163+P08067); assay: Pre-steady-state reduction of cytochrome b through center N; type: biochemical; details: 2 µM NQ1, 3 µM stigmatellin, oxidized bc1 complex
Summary of the method: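 Stopped-flow rapid scanning at 24 °C: 1 µM oxidized yeast bc1 complex with 3 µM stigmatellin, with or without 2 µM test compound. Rapid-mixed with 30 µM 2,3-dimethoxy-5-methyl-6-decyl-1,4-benzoquinol. Cytochrome b reduction followed as absorbance time course at 562 and 578 nm; 12–19 data sets averaged.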

avian malaria = details: cited from earlier work
malaria = details: cited from earlier work
[3] = cited from earlier work

SMILES	Selectivity Coefficient (comparison in words) (bovine bc1 complex)	inhibition of oxidant-induced reduction of cytochrome b through center P [1]	other results
CC(CCCCCC(F)(F)F)CC1=C(O)C(=O)c2ccccc2C1=O (centres unmarked) [NQ1, 2-OH-3-(2-Me-trifluorooctyl)-naphthoquinone]	higher selectivity than atovaquone	completely inhibited	effect on cytochrome b reduction through center N [2]: no effect; also recorded: identical, superimposed kinetic traces in the presence and absence
CCCCCCC(C)CC1=C(O)C(=O)c2c(C)cccc2C1=O (centres unmarked) [NQ2, 2-OH-3-(2-Me-octyl)-8-Me-naphthoquinone]	higher selectivity than atovaquone		
Cc1cccc2c1C(=O)C(O)=C(CC(C)CCCCCC(F)(F)F)C2=O (centres unmarked) [NQ3, 2-OH-3-(2-Me-trifluorooctyl)-8-Me-naphthoquinone]	higher selectivity than atovaquone		
CCCCCCC(C)CC1=C(O)C(=O)c2ccccc2C1=O (centres unmarked) [S-10576]	greatest selectivity		Selectivity Coefficient relative to that of atovaquone (bovine bc1 complex; Selectivity Coefficient = IC50 bovine enzyme divided by IC50 yeast enzyme): ~10 fold; efficacy against avian malaria (avian malaria): effective; efficacy in humans (malaria): ineffective; metabolism and excretion in vivo [3]: terminal two carbons of the side chain are modified by oxidation and the resulting more water soluble compound is rapidly excreted
O=C1C(O)=C([C@H]2CC[C@H](c3ccc(Cl)cc3)CC2)C(=O)c2ccccc21 [atovaquone, 2-[trans-4-(4’-chlorophenyl)cyclohexyl]-3-hydroxy-1,4-hydroxynaphthoquinone, reference compound]		greatly inhibited	
